For seven compounds, MIC and IC50 results are on record in ChEMBL document CHEMBL1155742, “Phomoxanthones A and B, novel xanthone dimers from the endophytic fungus Phomopsis species” (J Nat Prod, 2001).

≈ marks a conversion by molar mass, not a printed value.

For orientation: MIC means the smallest concentration in the dilution series that meets the test's criterion for growth inhibition. By IC50 is commonly meant the midpoint of a concentration-inhibition curve.

The subject of assay [1] is Mycobacterium tuberculosis. The assay can be described thus: Antitubercular activity against Mycobacterium tuberculosis H37Ra by microplate Alamar blue assay. In kind it is functional. In a few lines:
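Growth inhibition of M. tuberculosis H37Ra measured by Microplate Alamar Blue Assay; activity reported as MIC in µg/mL.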

Another assay deals with Plasmodium falciparum. The experiment in a line: Antimalarial activity against multidrug-resistant Plasmodium falciparum K1 by [3H]hypoxanthine uptake. Format: functional, organism-based. A digest of the protocol:
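Multidrug-resistant P. falciparum K1 tested in vitro by microculture radioisotope technique. IC50 is the concentration giving 50% reduction of parasite growth, measured as [3H]-hypoxanthine uptake, reported in µg/mL.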

In a further assay the test system is KB. The experiment in a line: Cytotoxicity against human KB cells by SRB assay. In kind it is functional, cell-based. A digest of the protocol:
(§1)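 Purified compounds tested for cytotoxicity by a colorimetric method on human epidermoid carcinoma KB, human breast cancer BC-1 and African monkey kidney fibroblast Vero cells. Values are IC50 in µg/mL. Ellipticine served as the standard for KB and BC-1.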
Background: The SRB assay estimates cell density from bound dye.

Assay [2] is described as follows: Cytotoxicity against human BC1 cells by SRB assay. In kind it is functional, cell-based. A digest of the protocol:
as §1

The test system of a further assay is Vero. The experiment in a line: Cytotoxicity against african green monkey Vero cells by SRB assay. In kind it is cell-based. The note with it: Chlorocebus sabaeus. In a few lines:
as §1

In assay [1], `NC[C@H]1O[C@H](O[C@H]2[C@H](O)[C@@H](O[C@H]3O[C@H](CO)[C@@H](O)[C@H](N)[C@H]3O)[C@H](N)C[C@@H]2N)[C@H](O)[C@@H](O)[C@@H]1O.O=S(=O)(O)O` [KANAMYCIN SULFATE] registered an MIC of 2.5 µg/mL.
`NNC(=O)c1ccncc1` [ISONIAZID] gave an MIC in assay [1] of 0.05 µg/mL (≈ 0.365 µM).
In the case of `C[C@@H]1CC[C@H]2[C@@H](C)C(=O)O[C@@H]3O[C@@]4(C)CC[C@@H]1[C@]32OO4` [ARTEMISININ], in the assay on Plasmodium falciparum, the IC50 was 0.0011 µg/mL (≈ 0.0039 µM).
With `CC(=O)OC[C@]12Oc3c(-c4ccc(O)c5c4O[C@@]4(COC(C)=O)C(=C(O)C[C@@H](C)[C@H]4OC(C)=O)C5=O)ccc(O)c3C(=O)C1=C(O)C[C@@H](C)[C@H]2OC(C)=O` [PHOMOXANTHONE A], the IC50 in the assay with Plasmodium falciparum is 0.11 µg/mL (≈ 0.147 µM); with KB, 0.99 µg/mL (≈ 1.32 µM); in assay [2], 0.51 µg/mL (≈ 0.679 µM); in the assay on Vero, 1.4 µg/mL (≈ 1.86 µM). This compound showed an MIC in assay [1] of 0.5 µg/mL (≈ 0.666 µM).
The like results for `CC(=O)OC[C@]12Oc3ccc(-c4ccc(O)c5c4O[C@@]4(COC(C)=O)C(=C(O)C[C@@H](C)[C@H]4OC(C)=O)C5=O)c(O)c3C(=O)C1=C(O)C[C@@H](C)[C@H]2OC(C)=O` [PHOMOXANTHONE B] were, in that order, 0.33 µg/mL (≈ 0.44 µM), 4.1 µg/mL (≈ 5.46 µM), 0.7 µg/mL (≈ 0.932 µM), 1.8 µg/mL (≈ 2.4 µM) and 6.25 µg/mL (≈ 8.33 µM).
For `Cc1c2ccncc2c(C)c2c1[nH]c1ccccc12` [ELLIPTECINE], the IC50 is 0.46 µg/mL (≈ 1.87 µM) in the assay on KB and 0.6 µg/mL (≈ 2.44 µM) in assay [2].
`C[C@@H]1CC(O)=C2C(=O)c3c(O)ccc(-c4ccc(O)c5c4O[C@@]4(CO)C(=C(O)C[C@@H](C)[C@H]4O)C5=O)c3O[C@]2(CO)[C@@H]1O` [DEACETYLPHOMOXANTHONE A]: the IC50 in the assay with Plasmodium falciparum is more than 20 µg/mL; in the assay on KB it was more than 20 µg/mL; in assay [2], more than 20 µg/mL; with Vero, more than 50 µg/mL. Further, the MIC in assay [1] was more than 200 µg/mL.
